beta cell repl = induces beta-cell replication in MIN6 cells. MIN6 cells proliferation, ATPlite luminescence, 48 h; cells starved in 0.2% serum; 100% = growth in 10% serum. proliferation, % at 10 µM. 330,000 tested, 0.29% active. AID 2380;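 active means compounds whose signal lies at least 3.5 SD above the mean of all wells on their plate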;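 further: 0% = DMSO-treated cells in low-serum medium and 100% = 10% serum control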
Ins promoter up = MIN6 insulin promoter up-regulation. MIN6 insulin promoter-GFP reporter, high-content imaging; hits give high values. z-score at 5 µM. 190,000 tested, 0.3% active;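 active means z-score above 3 at 5 µM with at least 500 cells counted in the well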
SR-BI uptake up = SR-BI HDL lipid transfer activation; AID 504775; 320,000 tested, 0.096% active; CHO ldlA[mSR-BI] cells, DiI-HDL uptake fluorescence, 3 h; 100 = double the neutral-control signal; activation, % at 12.5 µM;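 active means mean replicate activation of at least 60% and every replicate at or above 60%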;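 further: 0% = median plate neutral-control signal and 100% = twice that signal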
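Assay system: CHO ldlA[mSR-BI] cells, LDL receptor-null, SR-BI overexpressing; medium: Ham's F12 with 0.5% BSA, HEPES 25 mM, pH 7.4; also added: DiI-HDL 10 µg/mL; timing: 3 h uptake period with compound, 37 °C; signal: DiI fluorescence, bottom read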
SR-BI HDL uptake = inhibitors of mouse SR-BI mediated HDL lipid uptake; inhibition, % at 12.5 µM; ldlA[mSR-BI] CHO cells, DiI-HDL uptake fluorescence, 3 h; Q61009; 320,000 tested, 0.96% active; AID 488896;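 active means mean replicate inhibition of at least 70% and a set share of replicates each scoring 70 or more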;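 further: 0% = median of neutral control wells and 100% = median of positive control wells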
Calb FLC = C. albicans growth modulation with fluconazole | growth inhibition, % (no concentration beside the values) | 300,000 tested, 0.57% active | C. albicans CaCi-2 + fluconazole, Alamar Blue growth, 48 h;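 active means growth inhibition above about 58% in most replicates, limit read from the data, passing the limit was not always enough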;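 further: all wells also contain fluconazole at 8 µg/ml as a sub-toxic cotreatment; 0% = median of DMSO wells and 100% = median of geldanamycin control wells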
HTR2A ag = mouse HTR2A agonism via beta-arrestin recruitment | CHO-K1 mHTR2A beta-arrestin complementation, luminescence; percent of 30 µM serotonin response | activation, % at 7.6 µM | 360,000 tested, 0.66% active | AID 624169;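 active means activation above a run cutoff, the mean activation of all tested compounds plus 3 SD, cut at about 14% in these data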;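 further: 0% = plate median of compound wells and 100% = 30 µM serotonin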
Target sequence (P35363 whole entry, looked up): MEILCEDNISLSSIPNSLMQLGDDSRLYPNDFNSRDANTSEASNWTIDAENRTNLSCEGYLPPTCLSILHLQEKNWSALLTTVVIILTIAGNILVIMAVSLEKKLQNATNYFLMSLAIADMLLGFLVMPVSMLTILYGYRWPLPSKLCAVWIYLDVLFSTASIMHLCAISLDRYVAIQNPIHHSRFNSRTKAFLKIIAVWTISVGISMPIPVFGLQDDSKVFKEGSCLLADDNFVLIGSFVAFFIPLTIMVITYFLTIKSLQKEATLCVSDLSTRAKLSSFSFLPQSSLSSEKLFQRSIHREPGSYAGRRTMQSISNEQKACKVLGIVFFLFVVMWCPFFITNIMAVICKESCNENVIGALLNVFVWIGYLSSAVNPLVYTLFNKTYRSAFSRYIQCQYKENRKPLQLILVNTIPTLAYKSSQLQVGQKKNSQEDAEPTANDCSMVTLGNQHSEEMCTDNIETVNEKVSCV
Starred values were filed as active, the others as inactive. Only some compounds are listed: those with a hit (about 2.4% of all), similar ones and a draw of the others.

CCOC(=O)N=Nc1c2ccccc2c2nc3no[nH]c3nc12 was read as beta cell repl -5, Ins promoter up -1.5, SR-BI uptake up -20, SR-BI HDL uptake 20, Calb FLC 112* and HTR2A ag -1.
`COC(=O)C[C@@H]1C=C[C@H](NC(=O)c2ccccc2)[C@@H](CO)O1` gave HTR2A ag -3.
`O=C(CSC1=NCCN1)Nc1cccc([N+](=O)[O-])c1` gave beta cell repl -2, Ins promoter up -0.17, SR-BI uptake up -82, SR-BI HDL uptake 82*, Calb FLC -26 and HTR2A ag -5.
O=C(NN=Cc1cc([N+](=O)[O-])ccc1O)c1cccc2ccccc12 was read as SR-BI uptake up -134, SR-BI HDL uptake 134* and HTR2A ag -3.
Screening CSc1cccc(NC(=O)/C=C/c2ccc(Cl)cc2)c1 returned beta cell repl -6, Ins promoter up -0.32, SR-BI uptake up -48, SR-BI HDL uptake 48, Calb FLC -13 and HTR2A ag -7.
Screening CCCCOc1ccc(C)cc1CN(CCO)CCO returned beta cell repl -2, Ins promoter up 1.1, SR-BI uptake up 23, SR-BI HDL uptake -23, Calb FLC -3 and HTR2A ag -7.
For COc1ccc(S(=O)(=O)N2CCCOC2CNC(=O)C(=O)NCCc2ccco2)cc1 (configuration not stated) the results were beta cell repl -1, SR-BI uptake up -3, SR-BI HDL uptake 3, Calb FLC 10 and HTR2A ag 1.
For Cc1cc(C)n(-c2ccc(C(=O)OCC(=O)N(CC(C)C)C3CCS(=O)(=O)C3)cc2)n1 (configuration not stated) the results were beta cell repl 0, Ins promoter up 3.3*, SR-BI uptake up -11, SR-BI HDL uptake 11, Calb FLC 0 and HTR2A ag 3.
`O=C1C(NS(=O)(=O)c2cccs2)=C(N2CCN(c3cccc(Cl)c3)CC2)C(=O)c2ccccc21` gave beta cell repl -5, Ins promoter up -0.32, SR-BI uptake up -81, SR-BI HDL uptake 81*, Calb FLC 25 and HTR2A ag -4.
For COc1cc(OC)cc(C(=O)N2CCN(C(=O)c3ccc(-c4ccccc4)cc3)CC2)c1 the results were beta cell repl -1, Ins promoter up -0.59, SR-BI uptake up -79, SR-BI HDL uptake 79*, Calb FLC 16 and HTR2A ag 5.
For COc1cc(OC)c(C=CC(=O)c2ccccc2O)c(OC)c1 the results were SR-BI uptake up -73, SR-BI HDL uptake 73* and HTR2A ag -8.
`OC(c1ccc(F)c(F)c1)c1ncc(-c2cccc(F)c2)[nH]1` (configuration not stated) gave HTR2A ag -7.
CN1CCc2c(sc(/N=C/c3c[nH]c4ccccc34)c2C#N)C1 was read as beta cell repl 0, Ins promoter up 0.4, Calb FLC 0 and HTR2A ag 0.
C=CCSc1nnc(COc2ccc(=O)n(-c3ccccc3)n2)n1CC was read as beta cell repl 1, Ins promoter up -0.72, SR-BI uptake up -1, SR-BI HDL uptake 1, Calb FLC 1 and HTR2A ag 1.
For O=C1C(Nc2cccc(O)c2)=C(N2CCCCC2)C(=O)c2ccccc21 the results were beta cell repl -4, Ins promoter up -0.92, SR-BI uptake up -47, SR-BI HDL uptake 47, Calb FLC 2 and HTR2A ag -1.
Screening COc1ccc(/C=C2/CCC(CN3CCOCC3)C2=O)cc1 (configuration not stated) returned SR-BI uptake up -15, SR-BI HDL uptake 15 and HTR2A ag -3.
`CCOC(=O)CSc1nc(C2CC2)cc(-c2ccc(F)cc2)c1C#N` gave beta cell repl -5, Ins promoter up -0.31, SR-BI uptake up -72, SR-BI HDL uptake 72*, Calb FLC 3 and HTR2A ag -10.

Compound activity from PubChem BioAssay.
